ChEMBL document CHEMBL1149790, “Synthesis of some novel thiourea derivatives obtained from 5-[(4-aminophenoxy)methyl]-4-alkyl/aryl-2,4-dihydro-3H-1,2,4-triazole-3-thiones and evaluation as antiviral/anti-HIV and anti-tuberculosis agents” (Eur J Med Chem, 2008)
Converted amounts (≈) assume the structure as drawn.

Experiments:
Vaccinia virus [1] = assay: Antiviral activity against Vaccinia virus in human HEL cells assessed as reduction of virus-induced cytopathogenicity; assay type: functional; details: Orthopoxvirus vaccinia
Summary of the method: (§1)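 Confluent cell monolayers (E6SM, HEL, HeLa or Vero, per line) inoculated with 100 CCID50 virus; 1 h adsorption, residual virus removed, then incubated with compound at 400, 200, 100 … µg/ml. Cytopathicity scored once complete in untreated virus controls; MIC = concentration inhibiting virus-induced cytopathicity.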

Vaccinia virus [2] = assay: Antiviral activity against Vaccinia virus in human E6SM cells assessed as reduction of virus-induced cytopathogenicity; assay type: functional; details: Orthopoxvirus vaccinia; summary of the method: as §1

Row | SMILES | MIC (Vaccinia virus [1]) | MIC (Vaccinia virus [2])
1 | CNC(=S)Nc1ccc(OCc2n[nH]c(=S)n2-c2ccccc2)cc1 | > 400 µg/mL | > 400 µg/mL
2 | C=CCNC(=S)Nc1ccc(OCc2n[nH]c(=S)n2C)cc1 | > 400 µg/mL | > 400 µg/mL
3 | C=CCNC(=S)Nc1ccc(OCc2n[nH]c(=S)n2-c2ccccc2)cc1 | 240 µg/mL (≈ 604 µM) | 240 µg/mL (≈ 604 µM)
4 | C=CCNC(=S)Nc1ccc(-c2n[nH]c(=S)n2C)cc1 | 240 µg/mL (≈ 786 µM) | 240 µg/mL (≈ 786 µM)
5 | C=CCNC(=S)Nc1ccc(-c2n[nH]c(=S)n2CCc2ccccc2)cc1 | > 80 µg/mL | > 80 µg/mL
6 | C=CCNC(=S)Nc1ccc(-c2n[nH]c(=S)n2CC)cc1 | 240 µg/mL (≈ 751 µM) | 240 µg/mL (≈ 751 µM)
7 | C=CCNC(=S)Nc1ccc(-c2n[nH]c(=S)n2-c2ccccc2)cc1 | > 80 µg/mL | > 80 µg/mL
8 | C=CCNC(=S)Nc1ccc(OCc2n[nH]c(=S)n2CC=C)cc1 | 240 µg/mL (≈ 664 µM) | 240 µg/mL (≈ 664 µM)
9 | C=CCNC(=S)Nc1ccc(-c2n[nH]c(=S)n2CCCCCC)cc1 | > 16 µg/mL | > 16 µg/mL
10 | C=CCn1c(-c2ccc(NC(=S)Nc3ccccc3)cc2)n[nH]c1=S | > 16 µg/mL | > 16 µg/mL
11 | C=CCNC(=S)Nc1ccc(-c2nnc(SCc3ccc(Cl)cc3Cl)n2C)cc1 | > 16 µg/mL | > 16 µg/mL
12 | Cn1c(-c2ccc(NC(=S)Nc3ccccc3)cc2)n[nH]c1=S | > 80 µg/mL | > 80 µg/mL
13 | Nc1nc2c(ncn2COCCO)c(=O)[nH]1 [ACYCLOVIR] | > 400 µg/mL | > 400 µg/mL
14 | C=CCn1c(-c2ccc(NC(=S)NC)cc2)n[nH]c1=S | 240 µg/mL (≈ 786 µM) | 240 µg/mL (≈ 786 µM)
15 | CCNC(=S)Nc1ccc(-c2n[nH]c(=S)n2-c2ccccc2)cc1 | > 3.2 µg/mL | > 3.2 µg/mL
16 | C=CCn1c(COc2ccc(N)cc2)n[nH]c1=S | > 400 µg/mL | > 400 µg/mL
17 | CCCCCCNC(=S)Nc1ccc(-c2n[nH]c(=S)n2-c2ccccc2)cc1 | > 16 µg/mL | > 16 µg/mL
18 | Nc1nc2c(ncn2COC(CO)CO)c(=O)[nH]1 [GANCICLOVIR] | > 100 µg/mL | > 100 µg/mL
19 | Cn1c(COc2ccc(N)cc2)n[nH]c1=S | 240 µg/mL (≈ 1020 µM) | 240 µg/mL (≈ 1020 µM)
20 | S=C(Nc1ccccc1)Nc1ccc(-c2n[nH]c(=S)n2-c2ccccc2)cc1 | > 80 µg/mL | > 80 µg/mL
21 | Cn1c(COc2ccc(NC(=S)Nc3ccccc3)cc2)n[nH]c1=S | > 80 µg/mL | > 80 µg/mL
22 | CCCCCCNC(=S)Nc1ccc(-c2n[nH]c(=S)n2CCCCCC)cc1 | > 3.2 µg/mL | > 3.2 µg/mL
23 | CCNC(=S)Nc1ccc(OCc2n[nH]c(=S)n2CC)cc1 | 240 µg/mL (≈ 711 µM) | 240 µg/mL (≈ 711 µM)

Row | SMILES | MIC (Vaccinia virus [1]) | MIC (Vaccinia virus [2])
24 | C=CCNC(=S)Nc1ccc(OCc2n[nH]c(=S)n2CC)cc1 | 240 µg/mL (≈ 687 µM) | 240 µg/mL (≈ 687 µM)
25 | CCn1c(COc2ccc(N)cc2)n[nH]c1=S | 240 µg/mL (≈ 959 µM) | 240 µg/mL (≈ 959 µM)
26 | C=CCn1c(COc2ccc(NC(=S)Nc3ccccc3)cc2)n[nH]c1=S | > 80 µg/mL | > 80 µg/mL
27 | C=CCn1c(COc2ccc(NC(=S)NC)cc2)n[nH]c1=S | > 400 µg/mL | > 400 µg/mL
28 | S=C(Nc1ccccc1)Nc1ccc(OCc2n[nH]c(=S)n2-c2ccccc2)cc1 | > 80 µg/mL | > 80 µg/mL
29 | CNC(=S)Nc1ccc(OCc2n[nH]c(=S)n2C)cc1 | > 400 µg/mL | > 400 µg/mL
30 | Nc1ccc(OCc2n[nH]c(=S)n2-c2ccccc2)cc1 | > 400 µg/mL | > 400 µg/mL
31 | S=C(Nc1ccc(Cl)cc1)Nc1ccc(-c2n[nH]c(=S)n2-c2ccccc2)cc1 | > 16 µg/mL | > 16 µg/mL
32 | CCNC(=S)Nc1ccc(OCc2n[nH]c(=S)n2-c2ccccc2)cc1 | > 400 µg/mL | > 400 µg/mL
33 | CNC(=S)Nc1ccc(-c2n[nH]c(=S)n2-c2ccccc2)cc1 | > 80 µg/mL | > 80 µg/mL
34 | CNC(=S)Nc1ccc(-c2n[nH]c(=S)n2C)cc1 | 240 µg/mL (≈ 859 µM) | 240 µg/mL (≈ 859 µM)
35 | CCn1c(COc2ccc(NC(=S)NC)cc2)n[nH]c1=S | > 400 µg/mL | > 400 µg/mL
36 | C=CCNC(=S)Nc1ccc(-c2n[nH]c(=S)n2CC=C)cc1 | > 80 µg/mL | > 400 µg/mL
37 | NC(=O)c1ncn([C@@H]2O[C@H](CO)[C@@H](O)[C@H]2O)n1 [RIBAVIRIN] | 48 µg/mL (≈ 197 µM) | 48 µg/mL (≈ 197 µM)
38 | CCCCCCNC(=S)Nc1ccc(-c2n[nH]c(=S)n2C)cc1 | 80 µg/mL (≈ 229 µM) | 80 µg/mL (≈ 229 µM)
39 | C=CCNC(=S)Nc1ccc(-c2nnc(SCc3ccc(Cl)cc3Cl)n2-c2ccccc2)cc1 | > 16 µg/mL | > 16 µg/mL
40 | CNC(=S)Nc1ccc(-c2nnc(SCc3ccccc3)n2C)cc1 | > 16 µg/mL | > 16 µg/mL
41 | CCNC(=S)Nc1ccc(-c2n[nH]c(=S)n2C)cc1 | 240 µg/mL (≈ 818 µM) | 240 µg/mL (≈ 818 µM)
42 | C=CCn1c(COc2ccc(NC(=S)NCC)cc2)n[nH]c1=S | > 400 µg/mL | > 400 µg/mL
43 | CCCCCCNC(=S)Nc1ccc(-c2n[nH]c(=S)n2CC)cc1 | > 80 µg/mL | > 80 µg/mL
44 | O=c1[nH]c(=O)n([C@H]2C[C@H](O)[C@@H](CO)O2)cc1/C=C/Br [BRIVUDINE] | 3.2 µg/mL (≈ 9.61 µM) | 3.2 µg/mL (≈ 9.61 µM)
45 | CCn1c(COc2ccc(NC(=S)Nc3ccccc3)cc2)n[nH]c1=S | > 80 µg/mL | > 80 µg/mL
46 | CCNC(=S)Nc1ccc(OCc2n[nH]c(=S)n2C)cc1 | > 400 µg/mL | > 400 µg/mL
